Laboratory results: ChEMBL document CHEMBL1146361, “Studies on acyclic pyrimidines as inhibitors of mycobacteria” (Bioorg Med Chem, 2007)
The source made the active and inactive calls. No cut-off for these calls is given here.

tested on: Enterococcus faecalis; experiment: Antibacterial activity against Enterococcus faecalis up to 100 ug/ml after 16 to 20 hrs by broth microdilution method; format: functional, organism-based; details: not given

Row | Structure (SMILES) | Activity
1 | CCCCCC#Cc1cn(COCCO)c(=O)[nH]c1=O | inactive
2 | CCCCCCCCC#Cc1cn(COC(CO)CO)c(=O)[nH]c1=O | inactive
3 | Nc1cn(COCCO)c(=O)[nH]c1=O | inactive
4 | CCc1cn(COCCO)c(=O)[nH]c1=O | inactive
5 | [N-]=[N+]=NC(CBr)c1cn(COC(CO)CO)c(=O)[nH]c1=O (centres undefined) | inactive

tested on: HepG2; experiment: Toxicity against HepG2 cells; format: functional, cell-based; details: Homo sapiens

Row | Structure (SMILES) | Activity
6 | CCCCCCCCC#Cc1cn(COC(CO)CO)c(=O)[nH]c1=O | Not toxic

tested on: Escherichia coli; experiment: Antibacterial activity against Escherichia coli up to 100 ug/ml after 16 to 20 hrs by broth microdilution method; format: functional, organism-based; details: not given

Row | Structure (SMILES) | Activity
7 | CCCCCC#Cc1cn(COCCO)c(=O)[nH]c1=O | inactive
8 | CCCCCCCCC#Cc1cn(COC(CO)CO)c(=O)[nH]c1=O | inactive
9 | Nc1cn(COCCO)c(=O)[nH]c1=O | inactive
10 | CCc1cn(COCCO)c(=O)[nH]c1=O | inactive
11 | [N-]=[N+]=NC(CBr)c1cn(COC(CO)CO)c(=O)[nH]c1=O (centres undefined) | inactive

tested on: Mycobacterium tuberculosis; experiment: Antimycobacterial activity against Mycobacterium tuberculosis H37Ra at 50 ug/mL after 24 to 48 hrs by MABA; format: functional; details: not given
In short: (§1)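 Compounds in DMSO (100× highest final concentration), diluted in 7H9GC; tested at 100, 50, 10 and 1 µg/mL in triplicate, three experiments. Frozen inoculum diluted in 7H9GC. Read visually and spectrophotometrically. […], mean given. Visual MIC = lowest concentration preventing blue-to-pink change.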

Row | Structure (SMILES) | inhibition at 50 µg/mL [%]
12 | CCCCCCCCC#Cc1cn(COC(CO)CO)c(=O)[nH]c1=O | 100

tested on: Mycobacterium avium; experiment: Antimycobacterial activity against Mycobacterium avium ATCC 25291 at 100 ug/mL after 24 to 48 hrs by MABA; format: functional; details: not given; in short: as §1

Row | Structure (SMILES) | inhibition at 100 µg/mL [%]
13 | CCCCCCCCC#Cc1cn(COC(CO)CO)c(=O)[nH]c1=O | 100

tested on: Mycobacterium tuberculosis; experiment: Antimycobacterial activity against Mycobacterium tuberculosis H37Ra by MABA; format: functional; design: concentration or dose not given beside the values; details: not given; in short: as §1

Row | Structure (SMILES) | Inhibition [%]
14 | CCCCCC#Cc1cn(COCCO)c(=O)[nH]c1=O | 0
15 | Nc1cn(COCCO)c(=O)[nH]c1=O | 0
16 | CCc1cn(COCCO)c(=O)[nH]c1=O | 0
17 | [N-]=[N+]=NC(CBr)c1cn(COC(CO)CO)c(=O)[nH]c1=O (centres undefined) | 0

tested on: Mycobacterium tuberculosis; experiment: Antimycobacterial activity against Mycobacterium tuberculosis H37Ra at 100 ug/mL after 24 to 48 hrs by MABA; format: functional; details: not given; in short: as §1

Row | Structure (SMILES) | inhibition at 100 µg/mL [%]
18 | CCCCCCCCC#Cc1cn(COC(CO)CO)c(=O)[nH]c1=O | 100

tested on: Staphylococcus epidermidis; experiment: Antibacterial activity against Staphylococcus epidermidis up to 100 ug/ml after 16 to 20 hrs by broth microdilution method; format: functional, organism-based; details: not given

Row | Structure (SMILES) | Activity
19 | CCCCCC#Cc1cn(COCCO)c(=O)[nH]c1=O | inactive
20 | CCCCCCCCC#Cc1cn(COC(CO)CO)c(=O)[nH]c1=O | inactive
21 | Nc1cn(COCCO)c(=O)[nH]c1=O | inactive
22 | CCc1cn(COCCO)c(=O)[nH]c1=O | inactive
23 | [N-]=[N+]=NC(CBr)c1cn(COC(CO)CO)c(=O)[nH]c1=O (centres undefined) | inactive

tested on: Mycobacterium avium; experiment: Antimycobacterial activity against Mycobacterium avium ATCC 25291; format: functional; design: concentration or dose not given beside the values; details: not given; in short: as §1

Row | Structure (SMILES) | Inhibition [%]
24 | CCCCCC#Cc1cn(COCCO)c(=O)[nH]c1=O | 0
25 | Nc1cn(COCCO)c(=O)[nH]c1=O | 0
26 | CCc1cn(COCCO)c(=O)[nH]c1=O | 0
27 | [N-]=[N+]=NC(CBr)c1cn(COC(CO)CO)c(=O)[nH]c1=O (centres undefined) | 0

tested on: Mycobacterium avium; experiment: Antimycobacterial activity against Mycobacterium avium ATCC 25291 at 50 ug/mL after 24 to 48 hrs by MABA; format: functional; details: not given; in short: as §1

Row | Structure (SMILES) | inhibition at 50 µg/mL [%]
28 | CCCCCCCCC#Cc1cn(COC(CO)CO)c(=O)[nH]c1=O | 25

tested on: Mycobacterium tuberculosis; experiment: Antimycobacterial activity against Mycobacterium tuberculosis H37Ra at 10 ug/mL after 24 to 48 hrs by MABA; format: functional; details: not given; in short: as §1

Row | Structure (SMILES) | inhibition at 10 µg/mL [%]
29 | CCCCCCCCC#Cc1cn(COC(CO)CO)c(=O)[nH]c1=O | 50

tested on: Proteus vulgaris; experiment: Antibacterial activity against Proteus vulgaris up to 100 ug/ml after 16 to 20 hrs by broth microdilution method; format: functional, organism-based; details: not given

Row | Structure (SMILES) | Activity
30 | CCCCCC#Cc1cn(COCCO)c(=O)[nH]c1=O | inactive
31 | CCCCCCCCC#Cc1cn(COC(CO)CO)c(=O)[nH]c1=O | inactive
32 | Nc1cn(COCCO)c(=O)[nH]c1=O | inactive
33 | CCc1cn(COCCO)c(=O)[nH]c1=O | inactive
34 | [N-]=[N+]=NC(CBr)c1cn(COC(CO)CO)c(=O)[nH]c1=O (centres undefined) | inactive

tested on: Pseudomonas aeruginosa; experiment: Antibacterial activity against Pseudomonas aeruginosa up to 100 ug/ml after 16 to 20 hrs by broth microdilution method; format: functional, organism-based; details: not given

Row | Structure (SMILES) | Activity
35 | CCCCCC#Cc1cn(COCCO)c(=O)[nH]c1=O | inactive
36 | CCCCCCCCC#Cc1cn(COC(CO)CO)c(=O)[nH]c1=O | inactive
37 | Nc1cn(COCCO)c(=O)[nH]c1=O | inactive
38 | CCc1cn(COCCO)c(=O)[nH]c1=O | inactive
39 | [N-]=[N+]=NC(CBr)c1cn(COC(CO)CO)c(=O)[nH]c1=O (centres undefined) | inactive

tested on: Salmonella typhimurium; experiment: Antibacterial activity against Salmonella Typhimurium up to 100 ug/ml after 16 to 20 hrs by broth microdilution method; format: functional, organism-based; details: Salmonella enterica subsp. enterica serovar Typhimurium

Row | Structure (SMILES) | Activity
40 | CCCCCC#Cc1cn(COCCO)c(=O)[nH]c1=O | inactive
41 | CCCCCCCCC#Cc1cn(COC(CO)CO)c(=O)[nH]c1=O | inactive
42 | Nc1cn(COCCO)c(=O)[nH]c1=O | inactive
43 | CCc1cn(COCCO)c(=O)[nH]c1=O | inactive
44 | [N-]=[N+]=NC(CBr)c1cn(COC(CO)CO)c(=O)[nH]c1=O (centres undefined) | inactive

tested on: Streptococcus pneumoniae; experiment: Antibacterial activity against Streptococcus pneumoniae up to 100 ug/ml after 16 to 20 hrs by broth microdilution method; format: functional, organism-based; details: not given

Row | Structure (SMILES) | Activity
45 | CCCCCC#Cc1cn(COCCO)c(=O)[nH]c1=O | inactive
46 | CCCCCCCCC#Cc1cn(COC(CO)CO)c(=O)[nH]c1=O | inactive
47 | Nc1cn(COCCO)c(=O)[nH]c1=O | inactive
48 | CCc1cn(COCCO)c(=O)[nH]c1=O | inactive
49 | [N-]=[N+]=NC(CBr)c1cn(COC(CO)CO)c(=O)[nH]c1=O (centres undefined) | inactive

tested on: Staphylococcus aureus; experiment: Antibacterial activity against Staphylococcus aureus up to 100 ug/ml after 16 to 20 hrs by broth microdilution method; format: functional, organism-based; details: not given

Row | Structure (SMILES) | Activity
50 | CCCCCC#Cc1cn(COCCO)c(=O)[nH]c1=O | inactive
51 | CCCCCCCCC#Cc1cn(COC(CO)CO)c(=O)[nH]c1=O | inactive
52 | Nc1cn(COCCO)c(=O)[nH]c1=O | inactive
53 | CCc1cn(COCCO)c(=O)[nH]c1=O | inactive
54 | [N-]=[N+]=NC(CBr)c1cn(COC(CO)CO)c(=O)[nH]c1=O (centres undefined) | inactive

tested on: Bacillus subtilis; experiment: Antibacterial activity against Bacillus subtilis up to 100 ug/ml after 16 to 20 hrs by broth microdilution method; format: functional, organism-based; details: not given

Row | Structure (SMILES) | Activity
55 | CCCCCC#Cc1cn(COCCO)c(=O)[nH]c1=O | inactive
56 | CCCCCCCCC#Cc1cn(COC(CO)CO)c(=O)[nH]c1=O | inactive
57 | Nc1cn(COCCO)c(=O)[nH]c1=O | inactive
58 | CCc1cn(COCCO)c(=O)[nH]c1=O | inactive
59 | [N-]=[N+]=NC(CBr)c1cn(COC(CO)CO)c(=O)[nH]c1=O (centres undefined) | inactive
